The target of data set [1] is T1, Vitamin D3 receptor (Homo sapiens, UniProt P11473).
T1 sequence (P11473 whole entry): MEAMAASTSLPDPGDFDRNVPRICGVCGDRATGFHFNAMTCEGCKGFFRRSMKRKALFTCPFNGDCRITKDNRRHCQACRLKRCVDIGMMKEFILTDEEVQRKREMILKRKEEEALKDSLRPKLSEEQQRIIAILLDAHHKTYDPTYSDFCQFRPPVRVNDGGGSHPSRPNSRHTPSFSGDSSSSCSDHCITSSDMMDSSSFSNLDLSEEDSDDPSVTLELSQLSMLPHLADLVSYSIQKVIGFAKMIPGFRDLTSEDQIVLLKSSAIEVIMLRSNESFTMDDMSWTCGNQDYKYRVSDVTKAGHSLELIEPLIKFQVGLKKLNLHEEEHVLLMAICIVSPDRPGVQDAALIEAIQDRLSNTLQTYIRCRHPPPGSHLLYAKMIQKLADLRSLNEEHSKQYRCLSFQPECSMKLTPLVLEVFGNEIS
Description: Activation of VDR in human HaCaT cells expressing lentiviral VDRE-luciferase vector assessed as VDRE-mediated transcriptional activity measured after 24 hrs by luciferase transcriptional reporter assay. It is filed as cell-based.

The target in data set [2] is T1, Vitamin D3 receptor. Description: Activation of VDR in human Caco2 cells expressing lentiviral VDRE-luciferase vector assessed as VDRE-mediated transcriptional activity measured after 24 hrs by luciferase transcriptional reporter assay. It is filed as cell-based, Caco-2.
The target in data set [3] is T1, Vitamin D3 receptor. Description: Activation of VDR in human Jurkat cells expressing lentiviral VDRE-luciferase vector assessed as VDRE-mediated transcriptional activity measured after 24 hrs by luciferase transcriptional reporter assay. It is filed as cell-based.
Data set [4] in a line: Antiinflammatory activity in DBA/1 mouse splenocytes assessed as upregulation of LAIR1 level by measuring mean fluorescence intensity at 100 nM by flow cytometry (reference value: 766 +/- 22 au). It is filed as functional, cell-based. The settings on record: Splenocyte. The gist of the method: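 Splenocytes from DBA/1 mice were cultured in EMEM with 9% charcoal-stripped FBS and treated overnight at 10^-7 M, with an ethanol vehicle control. Cells were stained with fluorochrome anti-CD4 and anti-LAIR1. LAIR1 mean fluorescence was read by multiparameter flow cytometry, gated on CD4 cells.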

Data set [5] is described as follows: Growth inhibition of human SK-MEL-188 cells measured after 48 hrs by MTS/PMS assay. It is filed as functional. As to conditions: SK-MEL-188, 48 h.
In data set [6] the target is T2, 25-hydroxyvitamin D-1 alpha hydroxylase, mitochondrial (Mus musculus, UniProt O35084).
T2 sequence (O35084 whole entry): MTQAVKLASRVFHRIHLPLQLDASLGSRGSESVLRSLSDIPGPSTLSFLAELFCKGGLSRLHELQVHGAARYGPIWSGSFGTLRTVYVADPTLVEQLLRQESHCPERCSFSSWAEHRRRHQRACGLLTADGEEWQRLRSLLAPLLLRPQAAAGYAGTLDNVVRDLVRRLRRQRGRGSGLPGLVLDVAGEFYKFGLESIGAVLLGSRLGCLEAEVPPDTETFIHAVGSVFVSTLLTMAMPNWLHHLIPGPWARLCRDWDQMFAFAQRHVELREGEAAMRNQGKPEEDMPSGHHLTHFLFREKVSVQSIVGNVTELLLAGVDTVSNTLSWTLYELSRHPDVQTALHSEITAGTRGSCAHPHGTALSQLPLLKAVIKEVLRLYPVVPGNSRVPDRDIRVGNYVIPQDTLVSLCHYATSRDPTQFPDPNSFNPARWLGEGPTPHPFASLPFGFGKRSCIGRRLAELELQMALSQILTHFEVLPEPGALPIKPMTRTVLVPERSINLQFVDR
Description: Activity of mouse CYP27B1 assessed as compound hydroxylation measured per mol of phospholipid after 3 mins by HPLC. It is filed as ADME. The settings on record: 0.05 h. The gist of the method:
(§1)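 Substrate was incorporated into phospholipid vesicles at 0.0025–0.07 mol/mol PL and incubated 3 min with 0.1 µM mouse CYP27B1. Product was quantified by HPLC. Km and kcat came from a Michaelis–Menten fit, given as mean ± standard error of the curve fit.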

Data set [7] addresses T2, 25-hydroxyvitamin D-1 alpha hydroxylase, mitochondrial. Nature of the data set: Ratio of Kcat to Km for mouse CYP27B1 measured per mol of phospholipid after 3 mins by HPLC. It is filed as ADME. As to conditions: 0.05 h. The gist of the method:
as §1

The target in data set [8] is T3, Vitamin D3 receptor (Homo sapiens) (UniProt P11473).
T3 sequence (whole entry): T1 sequence (P11473 whole entry)
Description: Activation of VDR in human Caco2 cells expressing lentiviral VDRE-luciferase vector assessed as VDRE-mediated transcriptional activity up to 1000 nM measured after 24 hrs by luciferase transcriptional reporter assay. It is filed as cell-based. As to conditions: Caco-2. The gist of the method: (§2)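 Cells carry a lentiviral VDRE-luciferase reporter and were selected for 1 week with an extra 1.0 µg/mL puromycin. Growth media: Caco-2 in DMEM with 10% FBS; HaCaT in the same with 5% FBS; Jurkat in RPMI 1640 with 10% FBS. Cells were plated in FBS-free medium for 24 h, then given serial concentrations (final DMSO 0.1%) for 24 h. ONE-Glo luminescence was read after 5 min at room temperature. Triplicates.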

Data set [9] concerns the target T3, Vitamin D3 receptor (Homo sapiens). Nature of the data set: Activation of VDR in human HaCaT cells expressing lentiviral VDRE-luciferase vector assessed as VDRE-mediated transcriptional activity up to 1000 nM measured after 24 hrs by luciferase transcriptional reporter assay. It counts as cell-based. The gist of the method: as §2
Data set [10] shares this target. Nature of the data set: Activation of VDR in human Jurkat cells expressing lentiviral VDRE-luciferase vector assessed as VDRE-mediated transcriptional activity up to 1000 nM measured after 24 hrs by luciferase transcriptional reporter assay. It is filed as cell-based. The gist of the method: as §2

Structures are written as SMILES. The source made the active and inactive calls. No cut-off for these calls is given here.

Turning to `C=C1/C(=C\C=C2/CCC[C@@]3(C)[C@H]2CC[C@@H]3[C@@](C)(O)C[C@H](O)CC(C)C)C[C@@H](O)C[C@@H]1O`, the EC50 came out at 117 nM at Vitamin D3 receptor [1], 172 nM at Vitamin D3 receptor [2] and 30.6 nM on Vitamin D3 receptor [3]. The Flu intensity in data set [4] came to 1480 a.u. For the same molecule, inhibition in data set [5] was half-maximal at 0.01 nM (IC50).

`C=C1CC[C@H](O)C/C1=C/C=C1\CCC[C@@]2(C)[C@H]1CC[C@@H]2[C@@](C)(O)C[C@@H](O)CC(C)C`: the Km in [6] amounted to 5.2 ×10⁻³ mol/mol. Moreover, the Kcat/Km in data set [7] is 4731. In addition, the Flu intensity in data set [4] was found to be 1480 a.u. Besides, inhibition in [5] was half-maximal at 0.01 nM (IC50). In addition, the outcome in data set [8], in [9] and in [10] was inactive.

Regarding `C=C1/C(=C\C=C2/CCC[C@@]3(C)[C@H]2CC[C@@H]3[C@@](C)(O)C[C@@H](O)CC(C)C)C[C@@H](O)C[C@@H]1O`, the EC50 at Vitamin D3 receptor [1] turned out to be 175 nM; at Vitamin D3 receptor [2] it was 241 nM; at Vitamin D3 receptor [3], 203 nM. The Flu intensity in [4] was determined as 1480 a.u. In [5], this molecule gave an IC50 of 0.01 nM.

As to `C=C1/C(=C\C=C2/CCC[C@]3(C)[C@@H]([C@H](C)CCCC(C)(C)O)CC[C@@H]23)C[C@@H](O)C[C@@H]1O`, the Flu intensity in [4] was found to be 1360 a.u.

With `C=C1/C(=C\C=C2/CCC[C@]3(C)[C@@H]([C@H](C)OCCC(C)(C)O)CC[C@@H]23)C[C@@H](O)C[C@@H]1O` [MAXACALCITOL], the EC50 at Vitamin D3 receptor [1] was found to be 160 nM; at Vitamin D3 receptor [2], 144 nM; at Vitamin D3 receptor [3], 0.855 nM. In addition, in data set [4], the Flu intensity amounted to 1480 a.u.

As to `C=C1CC[C@H](O)C/C1=C/C=C1\CCC[C@@]2(C)[C@H]1CC[C@@H]2[C@@](C)(O)C[C@H](O)CC(C)C`, the Km in data set [6] was 2.3 ×10⁻³ mol/mol. In addition, the Kcat/Km in data set [7] is 5087. Also, the EC50 turned out to be 484 nM on Vitamin D3 receptor [1], 562 nM on Vitamin D3 receptor [2] and 653 nM on Vitamin D3 receptor [3]. The Flu intensity in [4] was found to be 1480 a.u. This molecule displayed an IC50 in [5] of 0.01 nM.

The values are drawn from ChEMBL document CHEMBL3822391, “Synthesis and Biological Evaluation of Vitamin D3 Metabolite 20S,23S-Dihydroxyvitamin D3 and Its 23R Epimer” (J Med Chem, 2016).
